According to ChEMBL document CHEMBL3997782, “Methoxylated 2'-hydroxychalcones as antiparasitic hit compounds” (Eur J Med Chem, 2017):
Converted amounts (≈) assume the structure as drawn.

What was measured:
[1] = Cytotoxicity against human THP1 cells by MTT assay; type: cell-based; details: THP-1 cells
Procedure, shortened: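 THP-1 cells differentiated to macrophages with PMA, viability read by colorimetric MTT. CC50 and NOAEL are the arithmetic mean of at least two independent determinations, each run in triplicate.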

[2] = Cytotoxicity against human A549 cells assessed as cell growth at 10 uM by Cell titer-Glo assay relative to control; type: cell-based; details: read-out: Activity
Procedure, shortened: (§1)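 A549 and WI-38 cells grown in DMEM with 10% v/v FCS, streptomycin 100 µg/ml and penicillin G 100 U/ml. Cell number read as cellular ATP by CellTiter-Glo luminescence. Growth 60–100% scored non-cytotoxic, 0–60% cytostatic, below 0 cytotoxic.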

[3] = Cytotoxicity against human A549 cells assessed as cell growth by Cell titer-Glo assay; type: cell-based; procedure, shortened: as §1
[4] = Cytotoxicity against human […] cells assessed as cell growth at 10 uM by Cell titer-Glo assay relative to control; type: cell-based; details: WI-38 cells, read-out: Activity; procedure, shortened: as §1
786-0 = assay: Mitochondrial toxicity in human 786-O cells at 10 uM by mitotracker red chloromethyl-Xrosamine staining based-uptake method relative to control; type: cell-based; details: 786-0, 10 µM
Procedure, shortened: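 786-O renal carcinoma cells kept in RPMI-1640 with 2 mM glutamine, 10% v/v FCS, streptomycin 100 µg/ml and penicillin G 100 U/ml. Mitochondrial toxicity monitored by MitoTracker Red CMXRos uptake with high-content imaging.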

CYP1A2 = molecular target: T1, CYP1A2 (Homo sapiens, UniProt P05177); assay: Inhibition of human CYP1A2 expressed in baculovirus-infected insect cells at 10 uM using Luciferin-1A2 as substrate in presence of NADPH by P450-Glo luminescence assay relative to control; type: ADME; details: probe Luciferin-1A2
T1 sequence (P05177 whole entry): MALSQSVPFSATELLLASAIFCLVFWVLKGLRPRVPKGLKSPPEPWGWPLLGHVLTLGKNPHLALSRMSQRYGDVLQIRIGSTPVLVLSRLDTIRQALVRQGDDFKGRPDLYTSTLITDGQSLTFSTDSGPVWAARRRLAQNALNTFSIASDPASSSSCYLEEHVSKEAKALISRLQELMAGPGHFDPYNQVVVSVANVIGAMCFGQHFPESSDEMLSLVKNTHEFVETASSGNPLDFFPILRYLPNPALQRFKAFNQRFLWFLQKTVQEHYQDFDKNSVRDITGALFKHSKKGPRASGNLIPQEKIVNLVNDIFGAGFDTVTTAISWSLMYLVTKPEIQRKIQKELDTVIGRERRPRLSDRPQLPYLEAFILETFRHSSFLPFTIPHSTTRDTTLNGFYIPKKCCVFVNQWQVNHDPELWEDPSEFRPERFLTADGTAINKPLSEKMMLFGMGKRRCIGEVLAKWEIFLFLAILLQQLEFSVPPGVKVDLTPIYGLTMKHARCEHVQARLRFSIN
Procedure, shortened: (§2)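 CYP enzymes as microsomal preparations from baculovirus-infected insect cells, run on the P450-Glo luminogenic substrate platform. A fall in light output indicates inhibition.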

CYP2C9 = CYP2C9 (Homo sapiens, UniProt P11712); assay: Inhibition of human CYP2C9 expressed in baculovirus-infected insect cells at 10 uM using Luciferin-H as substrate in presence of NADPH by P450-Glo luminescence assay relative to control; details: probe Luciferin-H
Cytochrome P450 2C9 = Cytochrome P450 2C9 (Homo sapiens, UniProt P11712); assay: Inhibition of human CYP2C9 expressed in baculovirus-infected insect cells using Luciferin-H as substrate in presence of NADPH by P450-Glo luminescence assay
CYP2C19 = CYP2C19 (Homo sapiens, UniProt P33261); assay: Inhibition of human CYP2C19 expressed in baculovirus-infected insect cells at 10 uM using Luciferin-H EGE as substrate in presence of NADPH by P450-Glo luminescence assay relative to control; type: ADME; details: probe Luciferin-H EGE; procedure, shortened: as §2
CYP3A4 = CYP3A4 (Homo sapiens, UniProt P08684); assay: Inhibition of human CYP3A4 expressed in baculovirus-infected insect cells at 10 uM using Luciferin-PFBE as substrate in presence of NADPH by P450-Glo luminescence assay relative to control; type: ADME; details: probe Luciferin-PFBE
[5] = Solubility of the compound in phosphate buffered saline measured after 18 hrs by UV-vis spectroscopic method; type: physicochemical
Procedure, shortened: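 Saturated suspensions prepared at 100 µM in water, 100 µM in PBS, 200 µM in PBS + 10% DMSO and 10 mM in PBS + 50% DMSO. Held 18 h at 25°C, passed through a 0.2 µm filter, then quantified by UV-Vis absorbance at 312 nm using the calculated extinction coefficient.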

[6] = Half-life in BALB/c mouse at 20 mg/kg, po by LC-MS method; type: ADME, organism-based; details: in vivo
Procedure, shortened: (§3)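 BALB/c mice dosed either free (8% DMSO; 1 mg/kg IV or 20 mg/kg oral), or 20 mg/kg oral in 50% w/v hydroxypropyl-β-cyclodextrin, or 20 mg/kg oral in 25% cyclodextrins plus 50% PEG 400. Serial submandibular blood samples stored at -20°C. Plasma measured by isocratic LC-MS (acetonitrile:water 80:20, 0.2 ml/min), quantifier transition m/z 315.0>161.0.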

[7] = Half-life in BALB/c mouse at 20 mg/kg, po as cyclodextrin formulation by LC-MS method; type: ADME, organism-based; details: in vivo; procedure, shortened: as §3
[8] = Drug uptake in BALB/c mouse plasma at 1 mg/kg, iv measured after 15 mins by LC-MS method; type: ADME, organism-based; procedure, shortened: as §3
[9] = Drug uptake in BALB/c mouse plasma at 1 mg/kg, iv measured after 30 mins by LC-MS method; type: ADME, organism-based; procedure, shortened: as §3
[10] = Drug uptake in BALB/c mouse plasma at 1 mg/kg, iv measured after 60 mins by LC-MS method; type: ADME, organism-based; procedure, shortened: as §3
[11] = Drug uptake in BALB/c mouse plasma at 1 mg/kg, iv measured after 180 mins by LC-MS method; type: ADME, organism-based; procedure, shortened: as §3
[12] = Drug uptake in BALB/c mouse plasma at 20 mg/kg, po measured after 0.75 hrs by LC-MS method; type: ADME, organism-based; procedure, shortened: as §3
[13] = Drug uptake in BALB/c mouse plasma at 20 mg/kg, po measured after 1 hr by LC-MS method; type: ADME, organism-based; procedure, shortened: as §3
[14] = Drug uptake in BALB/c mouse plasma at 20 mg/kg, po as 50% cyclodextrin formulation measured after 0.5 hrs by LC-MS method; type: ADME, organism-based; procedure, shortened: as §3
[15] = Drug uptake in BALB/c mouse plasma at 20 mg/kg, po as 50%% cyclodextrin formulation measured after 0.75 hrs by LC-MS method; type: ADME, organism-based; procedure, shortened: as §3
[16] = Drug uptake in BALB/c mouse plasma at 20 mg/kg, po as 50% cyclodextrin formulation measured after 1 hr by LC-MS method; type: ADME, organism-based; procedure, shortened: as §3
[17] = Lipophilicity, log P of the compound; type: physicochemical; details: octanol/water

Chain of CYP2C19 (P33261 whole entry): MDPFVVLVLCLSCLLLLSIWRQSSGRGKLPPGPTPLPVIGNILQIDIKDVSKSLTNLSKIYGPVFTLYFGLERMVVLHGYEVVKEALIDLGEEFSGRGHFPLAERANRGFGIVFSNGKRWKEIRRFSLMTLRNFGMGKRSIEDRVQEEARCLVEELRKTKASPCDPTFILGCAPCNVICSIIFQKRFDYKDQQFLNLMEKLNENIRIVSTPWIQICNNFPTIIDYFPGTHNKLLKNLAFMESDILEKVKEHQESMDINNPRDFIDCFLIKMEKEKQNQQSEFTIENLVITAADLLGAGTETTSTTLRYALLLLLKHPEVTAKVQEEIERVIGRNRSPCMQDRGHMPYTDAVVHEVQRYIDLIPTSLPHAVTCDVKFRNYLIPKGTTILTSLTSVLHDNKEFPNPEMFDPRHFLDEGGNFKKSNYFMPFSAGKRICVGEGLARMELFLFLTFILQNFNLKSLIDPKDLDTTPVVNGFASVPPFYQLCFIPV
Chain of Cytochrome P450 2C9 (P11712 whole entry): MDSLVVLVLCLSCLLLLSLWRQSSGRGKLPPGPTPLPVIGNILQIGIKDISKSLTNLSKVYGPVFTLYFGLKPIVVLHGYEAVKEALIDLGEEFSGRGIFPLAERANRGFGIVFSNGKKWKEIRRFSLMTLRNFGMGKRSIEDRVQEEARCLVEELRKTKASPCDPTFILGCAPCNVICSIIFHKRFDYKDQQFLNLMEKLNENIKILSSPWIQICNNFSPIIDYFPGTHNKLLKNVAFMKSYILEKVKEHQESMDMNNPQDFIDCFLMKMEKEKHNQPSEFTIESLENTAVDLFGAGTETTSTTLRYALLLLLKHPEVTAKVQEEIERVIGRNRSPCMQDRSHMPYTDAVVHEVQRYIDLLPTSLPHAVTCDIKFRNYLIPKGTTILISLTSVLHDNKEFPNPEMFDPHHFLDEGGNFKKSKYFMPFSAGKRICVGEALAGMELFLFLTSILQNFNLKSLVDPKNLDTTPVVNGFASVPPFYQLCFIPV
Chain of CYP2C9 (P11712 whole entry): as above
Chain of CYP3A4 (P08684 whole entry): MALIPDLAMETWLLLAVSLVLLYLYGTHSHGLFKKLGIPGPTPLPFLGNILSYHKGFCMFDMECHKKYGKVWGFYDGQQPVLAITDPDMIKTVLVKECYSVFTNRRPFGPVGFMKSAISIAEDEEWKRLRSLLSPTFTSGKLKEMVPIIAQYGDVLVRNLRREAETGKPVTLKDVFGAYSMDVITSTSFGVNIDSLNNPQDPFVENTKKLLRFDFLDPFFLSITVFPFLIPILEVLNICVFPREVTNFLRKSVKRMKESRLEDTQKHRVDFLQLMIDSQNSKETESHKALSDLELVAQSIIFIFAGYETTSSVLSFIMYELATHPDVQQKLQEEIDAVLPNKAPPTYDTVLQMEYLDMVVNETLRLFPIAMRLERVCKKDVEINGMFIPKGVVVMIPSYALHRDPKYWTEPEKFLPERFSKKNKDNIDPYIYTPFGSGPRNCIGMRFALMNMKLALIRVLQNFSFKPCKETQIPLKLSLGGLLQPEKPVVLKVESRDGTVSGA

## COc1cccc(/C=C/C(=O)c2cc(OC)c(OC)cc2O)c1
[1]
  CC50: 51 µM
[2]
  viability at 10 µM: 95.5%
[3]
  GI50: 12.4 µM
[4]
  viability at 10 µM: 96.1%
786-0
  Activity: 3.6%
CYP1A2
  inhibition at 10 µM: 98%
CYP2C9
  inhibition at 10 µM: 19%
Cytochrome P450 2C9
  IC50: 42.1 µM
CYP2C19
  inhibition at 10 µM: 49.2%
CYP3A4
  inhibition at 10 µM: 12.4%
[5]
  solubility at 18 h: 2.37 µM (≈ 0.745 µg/mL)
[6]
  half-life: 12.6 min
[7]
  half-life: 36.7 min
[8]
  concentration at 0.25 h: 74 nM
[9]
  concentration at 0.5 h: 55 nM
[10]
  concentration at 1 h: 21 nM
[11]
  concentration at 3 h: 5 nM
[12]
  concentration at 0.75 h: 12 nM
[13]
  concentration at 1 h: 9 nM
[14]
  concentration at 0.5 h: 563 nM
[15]
  concentration at 0.75 h: 164 nM
[16]
  concentration at 1 h: 69 nM
[17]
  logP: 3.59
